# Measured values collected from several papers.
# Lines come from different studies, so protocols differ.
Compound,tested on,assay,system,conditions,endpoint,result
CCN1CC2(CCN(CCc3cc(F)ccc3F)CC2)O[C@H](C)C1=O,,thermal pain,rat,intraperitoneal,ED50,1.85 mg/kg
O=c1[nH]c2cc(-c3ccc(Cl)cc3)sc2c(=O)n1O,Human betaherpesvirus 5,"viral replication, inhibitor",,"10 µM, 7 days",inhibition,70%
CO[C@H]1/C=C/O[C@@]2(C)Oc3c(C)c(O)c4c(O)c(c(/C=N/N5CCN(C)CC5)c(O)c4c3C2=O)NC(=O)/C(C)=C\C=C\[C@H](C)[C@H](O)[C@@H](C)[C@@H](O)[C@@H](C)[C@H](OC(C)=O)[C@@H]1C,Mycobacterium tuberculosis,microbial growth,ERDMAN,,IC50,0.031 µM
COc1ccc2c3c1O[C@H]1C(=O)CC[C@@]4(O)[C@@H](C2)N(C)CC[C@]314,,thermal pain,rat,intraperitoneal,ED50,2.67 mg/kg
CCCCCCC#Cc1cncc(-c2nnc(SCc3ccc(Cl)cc3)n2C)c1,Mycobacterium tuberculosis,microbial growth,ERDMAN,,IC90,8.1 µM
O=C(NCc1ccc(F)cc1)c1nc(Cl)c2cccnc2c1O,Human betaherpesvirus 5,"viral replication, inhibitor",HFF,,EC50,8.3 µM
O=C1c2ccccc2C(c2ccccc2)C(=O)N1O (stereo not drawn),Human betaherpesvirus 5,"viral replication, inhibitor",,"10 µM, 7 days",inhibition,23%
CO[C@H]1/C=C/O[C@@]2(C)Oc3c(C)c(O)c4c(O)c(c(/C=N/N5CCN(C)CC5)c(O)c4c3C2=O)NC(=O)/C(C)=C\C=C\[C@H](C)[C@H](O)[C@@H](C)[C@@H](O)[C@@H](C)[C@H](OC(C)=O)[C@@H]1C,Mycobacterium tuberculosis,microbial growth,H37RV,12.5 µg/mL,inhibition,97%
Cc1c(C(=O)O)sc2[nH]c(=O)n(O)c(=O)c12,Human betaherpesvirus 5,"viral replication, inhibitor",,"10 µM, 7 days",inhibition,11%
Nc1ncnc2c([C@@H]3N[C@H](CO)[C@@H](O)[C@H]3O)c[nH]c12,human respiratory syncytial virus,"viral replication, inhibitor",MA104,28.4 µM,inhibition,102%
N.N.[Cl][Pt][Cl],CCD-18Co,"cell growth or viability, MTS",,72 h,IC50,64 µM
O=c1[nH]c2cc(-c3ccc(Cl)cc3)ccc2c(=O)n1O,Human betaherpesvirus 5,"viral replication, inhibitor",,"10 µM, 7 days",inhibition,102%
Nc1nc(O)c2ncn(COC(CO)CO)c2n1,Human betaherpesvirus 5,"viral replication, inhibitor",HFF,,EC50,1.6 µM
CCOC(=O)C1=C(N)N(c2ccc(C(=O)OCC)cc2)C(O)=C(C#N)C12C(=O)Nc1ccccc12 (stereo not drawn),HepG2,"cell growth or viability, MTT",,"3.125 µM, 24 h",viability,74.5%
O=c1[nH]c2sc(-c3ccc(F)cc3)cc2c(=O)n1O,Human betaherpesvirus 5,"viral replication, inhibitor",,"10 µM, 7 days",inhibition,-12%
